The list is not random: actives were taken first. Their share in the collection is about 5.1%.
ERa SRC1 inh: ERα–SRC-1 coactivator interaction inhibitors, primary screen, biochemical, TR-FRET, ERα LBD, estradiol-bound; TR-FRET ER-alpha LBD / SRC-1 peptide; inhibition, % at 25.6 µM; 86,000 compounds, 1.7% hits; AID 629, 2007; in the data active = inhibition above about 50%
SF1 activator: activators of human SF-1, primary screen, cell-based, CHO-K1, Gal4-SF-1 LBD, luciferase luminescence; AID 522, 2006; 65,000 compounds, 1.9% hits; CHO-K1 Gal4-SF-1 LBD luciferase reporter; % increase over DMSO SF-1-specific signal; activation, % at 10 µM;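 active = activation above the mean activation of all tested compounds plus 3 SD, cut at about 50% in these data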
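Material: Transient Gal4-SF-1 LBD reporter, CHO-K1 | Input: 4,000 cells/well | Dosing: One dose, 10 µM compound, 1% DMSO | Incubation: 20 h compound treatment, 37 °C | Detection: SteadyLite luciferase luminescence | Evaluation: Percent activation relative to DMSO median and mock-transfected background | Benchmarks: DMSO-treated SF-1-transfected cells as negative, DMSO-treated mock-transfected cells lacking SF-1 as background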
ERa coact pot: enhancers of ERα–SRC-1 coactivator binding, primary screen, biochemical, TR-FRET, ERα LBD, low estradiol; Estrogen receptor (Homo sapiens), P03372; TR-FRET ERalpha-LBD/SRC-Cy5 coactivator binding, 2 h; 100 = basal binding, no effect; coactivator binding (% of control), % at 25.6 µM; 86,000 compounds, 1.3% hits; in the data active = activity above about 200%;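 note: binding measured in presence of low estradiol as agonist stimulus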
BAP1 inh: inhibitors of BAP1 deubiquitinase, primary screen, biochemical, Ub-AMC fluorescence, kinetic. Ubiquitin carboxyl-terminal hydrolase BAP1 (Homo sapiens), Q92560. calls only at 20 µM. 72,000 compounds, 0.48% hits. AID 436, 2006. recombinant BAP1, Ub-AMC hydrolysis fluorescence kinetic; stronger effect = lower value;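 active = activity remaining at or below 50% of control, provided the compound also passes the data quality filters; inactive = the rest, including low values that fail the filters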
RORa activator: activators of orphan receptor RORA, primary screen, cell-based, luminescence; activation, % at 10 µM; 65,000 compounds, 1.5% hits; Nuclear receptor ROR-alpha (Homo sapiens), P35398; CHO-K1 Gal4-RORA LBD luciferase reporter; percent increase over mock-subtracted basal signal; AID 560, 2006;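 active = activation above the mean of all tested compounds plus 3 SD, cut at about 49% in these data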
ERb SRC1 inh: inhibitors of ERβ-SRC1 coactivator interaction, primary screen, biochemical, TR-FRET, ERβ LBD, SRC-1 peptide; Estrogen receptor beta (Homo sapiens), Q92731; inhibition, % at 25.6 µM; TR-FRET ER-beta LBD / SRC1-Cy5 peptide binding; receptor agonist-loaded with 1 µM estradiol; AID 633, 2007; 86,000 compounds, 1.3% hits;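 active = compounds whose percent inhibition of the receptor-coactivator binding signal exceeds about 50% in the single-dose screen, limit read from the data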
Target sequence (Q92731 whole entry, looked up, the tested form may be a part): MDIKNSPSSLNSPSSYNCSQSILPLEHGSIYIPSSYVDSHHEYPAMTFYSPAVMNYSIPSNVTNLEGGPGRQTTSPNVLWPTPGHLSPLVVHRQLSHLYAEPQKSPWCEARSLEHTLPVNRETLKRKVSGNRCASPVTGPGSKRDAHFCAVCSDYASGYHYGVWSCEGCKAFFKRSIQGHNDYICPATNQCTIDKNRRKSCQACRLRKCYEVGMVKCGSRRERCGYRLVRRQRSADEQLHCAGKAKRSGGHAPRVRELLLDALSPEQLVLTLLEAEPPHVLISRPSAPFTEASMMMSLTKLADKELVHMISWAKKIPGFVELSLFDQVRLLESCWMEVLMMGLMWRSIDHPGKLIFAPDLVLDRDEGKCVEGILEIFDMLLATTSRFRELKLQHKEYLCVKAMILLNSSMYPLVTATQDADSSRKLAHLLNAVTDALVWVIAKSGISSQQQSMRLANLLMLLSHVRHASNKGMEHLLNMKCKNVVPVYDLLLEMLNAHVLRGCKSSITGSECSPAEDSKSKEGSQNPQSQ
Of the large screens only hits and unclear results are named; the others gave an inactive call; [ ] = dose if it differs, or a comment.

Clc1ccc(-c2ccc(-c3nn4c(-c5ccco5)nnc4s3)o2)cc1	ERa SRC1 inh 74.2 (not shown: BAP1 inh)
Cc1ccc(N=Cc2ccc(O)cc2O)cc1F	none (no result: ERa SRC1 inh, ERa coact pot, ERb SRC1 inh)
CCOc1cc(C2c3c(oc4cc(C)c(Cl)cc4c3=O)C(=O)N2Cc2ccco2)ccc1O (configuration not stated)	ERa SRC1 inh 84[fluorescence artefact?]
Cc1nc(N)sc1C(=O)Nc1ccccc1	none (no result: SF1 activator, BAP1 inh, RORa activator)
O=C(Nc1ccc(NC(=O)C23CC4CC(CC(C4)C2)C3)cn1)c1ccco1	SF1 activator 89.9
Cc1csc(NC(=O)CCn2c(=O)sc3ccccc32)n1	none
N#Cc1nc(-c2ccc(OCc3ccc(Cl)cc3)cc2)oc1N1CCOCC1	ERa coact pot 278[fluorescence artefact?] (not shown: BAP1 inh)
COc1ccc(CCn2c(N)cc(=O)[nH]c2=S)cc1OC	ERb SRC1 inh 58.5[fluorescence artefact?]
O=S(=O)(Nc1ncnc2sc3c(c12)CCC3)c1ccc2ccccc2c1	ERb SRC1 inh 53 (no result: SF1 activator, BAP1 inh, RORa activator)
O=C1CC(c2cccc(Br)c2)Nc2ccc3ccccc3c21 (configuration not stated)	none (no result: ERa SRC1 inh, SF1 activator, ERa coact pot, RORa activator, ERb SRC1 inh)
CCOc1cc(-n2cnnn2)c(OCC)cc1NC(=O)c1cnccn1	ERa SRC1 inh 55
c1ccc(-c2nc(-c3ccncc3)no2)cc1	none
Cc1ccccc1-c1c(C)oc2c(C)c(O)ccc2c1=O	none (no result: ERa SRC1 inh, SF1 activator, ERa coact pot, RORa activator, ERb SRC1 inh)
COc1ccccc1-c1nnc2sc(-c3ccc(N(C)C)cc3)nn12	none (no result: ERa SRC1 inh, ERa coact pot, ERb SRC1 inh)
Cc1oc(-c2ccccc2Cl)cc1-c1nn2c(-c3ccco3)nnc2s1	ERa SRC1 inh 57.8, ERb SRC1 inh 52.1[fluorescence artefact?] (not shown: BAP1 inh)
COc1ccccc1NC(=O)NC(=O)N(C(C)C)S(C)(=O)=O	none (no result: SF1 activator, BAP1 inh, RORa activator)
CCCn1nc(C(=O)OCC(=O)c2ccc3c(c2)NC(=O)CO3)c2ccccc2c1=O	ERa SRC1 inh 73
CN(C)c1oc(-c2ccc(OCc3ccccc3)cc2)nc1C#N	SF1 activator 61
CCCCCn1c(=NC(C)=O)c(C#N)cc2c(=O)n3cccc(C)c3nc21	none
CCSc1ccc(NC(=O)CC2c3ccccc3Oc3ccccc32)cc1	none (no result: ERa SRC1 inh, SF1 activator, ERa coact pot, RORa activator, ERb SRC1 inh)
O=c1c2ccccc2nc2ccc(NCc3ccco3)nn12	RORa activator 53
c1ccc(-c2nn3c(-c4ccco4)nnc3s2)nc1	none
Cc1ccnc2ccc(-c3nc4ccccc4o3)cc12	SF1 activator 56
Cc1ccc(NC(=O)c2noc3c2CCCCC3)cc1	RORa activator 56
c1ccc(OCCSc2nnnn2-c2ccccc2)cc1	SF1 activator 63.3
CCc1ccc(NC(=O)c2noc3c2CCC3)cc1	ERa SRC1 inh 81, ERb SRC1 inh 77 (no result: SF1 activator, BAP1 inh, RORa activator)
Cc1c(Cl)c([N+](=O)[O-])nn1CC(=O)Nc1ccc(OC(F)(F)F)cc1	none (no result: ERa SRC1 inh, SF1 activator, ERa coact pot, RORa activator, ERb SRC1 inh)
c1ccc(Nc2ncnc3c2oc2ccccc23)cc1	SF1 activator 65
c1cncc(-c2nc(-c3cccs3)cs2)c1	none (no result: BAP1 inh)
O=c1/c(=C/c2ccco2)sc2nc(-c3ccccc3Br)nn12	ERa SRC1 inh 59[fluorescence artefact?], ERb SRC1 inh 62[fluorescence artefact?]
c1ccc2c(c1)oc1c(Nc3ccc4c(c3)OCO4)ncnc12	SF1 activator 92, RORa activator 83
O=C1CC(c2ccc(Cl)cc2)CC2=C1C(c1cccc(F)c1)Nc1ccccc1N2 (configuration not stated)	none (no result: ERa SRC1 inh, SF1 activator, ERa coact pot, RORa activator, ERb SRC1 inh)
CCc1nc(SCC(=O)NCCc2ccccc2)c2oc3ccccc3c2n1	none (no result: SF1 activator, BAP1 inh, RORa activator)
O=C(CSc1nnc(-c2ccco2)n1Cc1ccccc1)c1ccccc1	SF1 activator 50.9, RORa activator 49.0
COc1ccc(-c2cc(-c3cccs3)c(C#N)c(SCC(=O)NCc3ccco3)n2)cc1	ERa SRC1 inh 54
